As a reminder, the EC50 is the midpoint of the concentration-response curve. Usually Kd stands for the concentration at which binding is half-saturated. As usually defined, the solubility is the concentration that dissolves in the medium under given conditions. Low values mean little dissolved substance, high ones much dissolved substance.

Series [1] concerns the target T1, Son of sevenless homolog 1 (Homo sapiens, UniProt Q07889).
T1 sequence (Q07889 whole entry): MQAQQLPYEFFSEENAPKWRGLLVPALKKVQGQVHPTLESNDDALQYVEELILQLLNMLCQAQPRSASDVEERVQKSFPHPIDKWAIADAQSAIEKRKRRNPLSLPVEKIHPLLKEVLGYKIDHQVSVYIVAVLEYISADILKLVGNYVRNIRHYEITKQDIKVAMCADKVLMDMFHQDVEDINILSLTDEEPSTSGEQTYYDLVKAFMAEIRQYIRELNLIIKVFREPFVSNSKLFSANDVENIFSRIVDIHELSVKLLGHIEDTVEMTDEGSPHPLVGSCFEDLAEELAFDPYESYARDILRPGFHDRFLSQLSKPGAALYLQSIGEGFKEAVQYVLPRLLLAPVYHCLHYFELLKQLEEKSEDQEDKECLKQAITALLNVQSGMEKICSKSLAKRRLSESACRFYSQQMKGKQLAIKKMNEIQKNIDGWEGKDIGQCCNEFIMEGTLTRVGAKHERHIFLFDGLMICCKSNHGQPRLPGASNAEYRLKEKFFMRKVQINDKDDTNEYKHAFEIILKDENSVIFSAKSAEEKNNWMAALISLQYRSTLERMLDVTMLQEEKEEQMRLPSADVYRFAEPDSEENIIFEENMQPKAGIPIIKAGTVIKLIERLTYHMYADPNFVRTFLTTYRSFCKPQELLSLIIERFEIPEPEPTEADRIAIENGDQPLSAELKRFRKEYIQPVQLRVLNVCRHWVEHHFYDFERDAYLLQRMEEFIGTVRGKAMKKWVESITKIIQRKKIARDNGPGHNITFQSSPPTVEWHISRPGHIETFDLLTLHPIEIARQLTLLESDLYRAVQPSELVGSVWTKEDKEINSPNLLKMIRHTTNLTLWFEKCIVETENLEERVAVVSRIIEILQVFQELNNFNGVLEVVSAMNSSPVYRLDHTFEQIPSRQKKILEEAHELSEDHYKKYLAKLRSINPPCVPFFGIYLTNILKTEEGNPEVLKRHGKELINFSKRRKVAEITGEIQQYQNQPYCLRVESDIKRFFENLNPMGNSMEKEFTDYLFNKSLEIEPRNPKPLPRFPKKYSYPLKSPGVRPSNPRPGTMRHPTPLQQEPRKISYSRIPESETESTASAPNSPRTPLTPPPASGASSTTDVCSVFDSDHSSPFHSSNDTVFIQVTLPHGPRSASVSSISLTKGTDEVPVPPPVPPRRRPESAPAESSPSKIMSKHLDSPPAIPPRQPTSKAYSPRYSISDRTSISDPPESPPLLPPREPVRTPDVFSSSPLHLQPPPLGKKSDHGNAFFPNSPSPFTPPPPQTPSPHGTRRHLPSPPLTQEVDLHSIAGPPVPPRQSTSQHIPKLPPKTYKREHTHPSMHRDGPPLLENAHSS
Put plainly: Activation of SOS1 in human HeLa cells expressing wild type KRAS assessed as induction of ERK1/2 T202/Y204 phosphorylation incubated for 30 mins by In-cell Western assay. It is filed as cell-based.

Series [2] deals with T1, Son of sevenless homolog 1. Put plainly: Binding affinity to human recombinant N-terminal His6-tagged SOS1 (564 to 1049 residues) expressed in BL21-RIL Escherichia coli by fluorescent probe S3 based fluorescence polarization anisotrophy saturation binding assay. Put shortly: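 SOS1cat (aa 564–1049) was titrated in a 16-point, 3-fold series from 10 μM top against 50 nM fluorescein probe S3. Buffer was 20 mM Tris-HCl pH 7.5, 50 mM NaCl, 1 mM magnesium chloride. Fluorescence anisotropy was read and Kd reported as mean ± SD of at least three independent experiments.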
(Polarisation of emitted light reports the rotation of a fluorescent probe.)

Series [3] deals with T2, Son of sevenless homolog 1 (Homo sapiens) (UniProt Q07889).
T2 sequence (whole entry): T1 sequence (Q07889 whole entry)
Put plainly: Biphasic activity at of SOS1 in human HeLa cells expressing wild type KRAS assessed as induction of ERK1/2 T202/Y204 phosphorylation at 1.5 to 100 uM (lower range) incubated for 30 mins by In-cell Western assay. The series is classed as cell-based.

Series [4] concerns the target T2, Son of sevenless homolog 1 (Homo sapiens). Briefly: Activation of SOS1 in human NCI-H727 cells expressing KRAS G12V mutant assessed as induction of ERK1/2 T202/Y204 phosphorylation at 1.5 to 100 uM (lower range) incubated for 30 mins by In-cell Western assay. The series is classed as cell-based.
For series [5] the target is unchanged. Briefly: Activation of SOS1 in human HeLa cells expressing wild type KRAS assessed as induction of ERK1/2 T202/Y204 phosphorylation at 1.5 to 100 uM incubated for 30 mins by In-cell Western assay.
Series [6] deals with Son of sevenless homolog 1 (Homo sapiens, UniProt Q07889). Briefly: Activation of SOS1 in human NCI-H727 cells expressing KRAS G12V mutant assessed as induction of ERK1/2 T202/Y204 phosphorylation incubated for 30 mins by In-cell Western assay. The series is classed as cell-based.
Series [7] in a line: Aqueous solubility in pH 6.8 buffer at 1 mg/mL by HPLC/DAD-UV assay. The series is classed as physicochemical. The procedure, abridged: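 Solid compound was dispensed at 1 mg/mL into McIlvaine buffer pH 6.8, with a reference dissolved in acetonitrile/water 1:1 (v/v). Dissolved concentration was quantified by HPLC-DAD-UV. Single experiment.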
The target in series [8] is T2, Son of sevenless homolog 1 (Homo sapiens). Briefly: Biphasic activity at of SOS1 in human HeLa cells expressing wild type KRAS assessed as reduction in ERK1/2 T202/Y204 phosphorylation at 1.5 to 100 uM (higher range) incubated for 30 mins by In-cell Western assay. The series is classed as cell-based.
Series [9] shares this target. Put plainly: Activation of SOS1 in human NCI-H727 cells expressing KRAS G12V mutant assessed as induction of ERK1/2 T202/Y204 phosphorylation at 1.5 to 100 uM (higher range) incubated for 30 mins by In-cell Western assay. The series is classed as cell-based.
The target is the same in series [10]. Briefly: Activation of SOS1 in human HeLa cells expressing wild type KRAS assessed as increase in RAS-GTP levels at 0.3 uM incubated for 10 mins by active RAS pull-down assay. It is filed as cell-based.
The target is the same in series [11]. Briefly: Activation of SOS1 in human HeLa cells expressing wild type KRAS assessed as increase in RAS-GTP levels at 10 to 30 uM incubated for 10 mins by active RAS pull-down assay. It is filed as cell-based. The procedure, abridged:
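HeLa cells, STR-authenticated and mycoplasma-negative, were passaged at least twice after thaw (25 passages maximum). They were seeded to reach 70% confluency after 24 h, then treated. Active RAS-GTP was captured by RAF1-RBD pull-down and detected by SDS-PAGE and western blot with a pan-RAS antibody and a fluorescent secondary, read on an Odyssey imager. Total RAS and α-tubulin in the input served as loading controls.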

Active and inactive are the calls of the source. The calls are words filed in the database; no cut-off is given here.

In the case of `Cc1cc(Cn2c(N3CC4(CNC4)C3)nc3c(N4CCN(C)CC4)cc(Cl)cc32)cc(C)c1F`, the figures for the EC50 in series [1] and in series [6] were 5.9 µM and 10 µM, respectively. Moreover, the Kd in [2] stood at 0.044 µM. Besides, the outcome in series [3], in series [4], in [5], in series [8], in [9] and in series [10] was Active. For the same compound, the outcome in series [11] was Active. The compound further registered a solubility in [7] of over 110 µg/mL.

For the origin of these results see ChEMBL document CHEMBL4196202, “Discovery and Structure-Based Optimization of Benzimidazole-Derived Activators of SOS1-Mediated Nucleotide Exchange on RAS” (J Med Chem, 2018).
